Measurements from ChEMBL document CHEMBL1132470, “Structure-activity relationships of novel 2-substituted quinazoline antibacterial agents” (1999).
Converted amounts (≈) assume the structure as drawn.

Legend:
Assay type in all cases: functional
Escherichia coli [1] = assay: Antibacterial activity against Escherichia coli
Streptococcus pyogenes [2] = assay: Antibacterial activity against Streptococcus pyogenes
How it was run: (§1)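 Run as a duplicate broth microdilution in Todd-Hewitt broth. An overnight culture was added to compound in 4% DMSO in water, giving about 10⁵-10⁶ CFU/well, and incubated at 37 °C. Growth was read as A595 at 24 h. MIC is given as a concentration range: complete inhibition at the upper concentration, viable cells at the lower. Ampicillin and tetracycline served as controls.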

Streptococcus pyogenes [3] = assay: Antibacterial activity against Streptococcus pyogenes (#14289); how it was run: as §1
Escherichia coli [4] = assay: Antibacterial activity against Escherichia coli (#25922)
How it was run: (§2)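 Bacteria were grown in nutrient broth at 37 °C. An overnight culture was added to compound in 4% DMSO/water, giving about 10⁵-10⁶ CFU/well, in duplicate. Absorbance at 595 nm was read after 24 h. MIC is reported as a range between the lowest concentration with complete growth inhibition and the next lower concentration with viable cells. Ampicillin and tetracycline were positive controls.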

Enterococcus faecalis = assay: Antibacterial activity against Enterococcus faecalis (#29212); how it was run: as §1
Klebsiella pneumoniae = assay: Antibacterial activity against Klebsiella pneumoniae (#13883); how it was run: as §2
Staphylococcus aureus = assay: Antibacterial activity against Staphylococcus aureus (#13709)
How it was run: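 Trypticase soy broth culture was grown at 37 °C. The overnight suspension was mixed with compound in 4% DMSO in water, giving a final inoculum of about 10⁵-10⁶ CFU/well, in duplicate. Growth was read as A595 after 24 h. MIC is a concentration range, full inhibition at the higher and viability at the lower. Ampicillin and tetracycline were included as controls.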

Streptococcus pyogenes [5] = assay: Antibacterial activity against Streptococcus pyogenes (#49399)

MIC (Escherichia coli [1]) [µM]	MIC (Streptococcus pyogenes [2]) [µM]	Structure (SMILES)	also measured
< 100	< 100	COc1cc2nc(N3CCC(Nc4ccc(C(=O)OC(C)(C)C)cc4)CC3)nc(OC)c2cc1OC	–
> 50	> 50	COc1cc2nc(N3CCC(Nc4ccc(C(=O)O)cn4)CC3)nc(N)c2cc1OC	–
> 25	> 25	COc1ccc2[nH]c(N3CCC(Nc4ccc(C(=O)O)cc4)CC3)nc2c1	–
< 100	< 100	CC(C)(C)OC(=O)c1ccc(NC2CCN(c3nc(N)c4ccccc4n3)CC2)cc1	–
25 (≈ 13.1 µg/mL)	–	COc1cc2nc(N3CCC(Nc4ccc(C(=O)OC(C)(C)C)cc4[N+](=O)[O-])CC3)nc(N)c2cc1OC	MIC (Streptococcus pyogenes [3]): 50 µM (≈ 26.2 µg/mL)
> 25	> 25	O=C(O)c1ccc(NC2CCN(c3ccc4ccccc4c3)CC2)cc1	–
> 100	> 100	COc1ccc2[nH]c(N3CCC(Nc4ccc(C(=O)OC(C)(C)C)cc4)CC3)nc2c1	–
0.4 (≈ 0.169 µg/mL)	> 25	COc1cc2nc(N3CCC(Nc4ccc(C(=O)O)cc4)CC3)nc(N)c2cc1OC	MIC (Escherichia coli [4]): 60 µM (≈ 25.4 µg/mL); MIC (Enterococcus faecalis): > 100 µM; MIC (Klebsiella pneumoniae): 6 µM (≈ 2.54 µg/mL); MIC (Staphylococcus aureus): 6 µM (≈ 2.54 µg/mL); MIC (Streptococcus pyogenes [5]): > 25 µM
> 20	> 20	COc1cc2nc(N3CCC(Nc4ccc(C(=O)O)cc4)CC3)nc(Nc3ccc(C)cc3)c2cc1OC	–
> 25	> 25	O=C(O)c1ccc(NC2CCN(c3ncccn3)CC2)cc1	–
> 25	> 25	CC(C)(C)OC(=O)c1ccc(NC2CCN(C(=O)c3ccc4ccccc4c3)CC2)cc1	–
10 (≈ 5.7 µg/mL)	2.5 (≈ 1.42 µg/mL)	COc1cc2nc(N3CCC(Nc4ccc(C(=O)OC(C)(C)C)cc4)CC3)nc(Nc3ccc(C)cc3)c2cc1OC	–
> 25	> 25	CC(C)(C)OC(=O)c1ccc(NC2CCN(c3ncccn3)CC2)cc1	–
> 25	–	COC(=O)c1nc(Cl)c(NC2CCN(C(=O)OC(C)(C)C)CC2)nc1N	MIC (Streptococcus pyogenes [3]): > 25 µM
> 100	–	COc1cc2nc(N3CCC(Nc4nc(N)c(C(=O)O)nc4Cl)CC3)nc(N)c2cc1OC	MIC (Streptococcus pyogenes [3]): > 100 µM
> 25	> 25	CC(C)(C)OC(=O)c1ccc(NC2CCN(c3ccc4ccccc4c3)CC2)cc1	–
> 25	> 25	O=C(O)c1ccc(NC2CCN(Cc3ccccc3)CC2)cc1	–
> 25	> 25	O=C(O)c1ccc(NC2CCN(C(=O)c3ccc4ccccc4c3)CC2)cc1	–
> 20	–	COc1cc2nc(N3CCC(Nc4ccc(C(=O)O)cc4[N+](=O)[O-])CC3)nc(N)c2cc1OC	MIC (Streptococcus pyogenes [3]): > 20 µM

MIC (Escherichia coli [1]) [µM]	MIC (Streptococcus pyogenes [2]) [µM]	Structure (SMILES)	also measured
> 25	> 25	CC(C)(C)OC(=O)c1ccc(NC2CCN(Cc3ccccc3)CC2)cc1	–
> 25	> 25	COc1cc2nc(N3CCC(Nc4cnc(C(=O)O)c(N)n4)CC3)nc(N)c2cc1OC	–
> 25	> 25	COC(=O)c1ccc(NC2CCN(Cc3ccccc3)CC2)cc1	–
> 25	–	COC(=O)c1nc(Cl)c(NC2CCN(c3nc(N)c4cc(OC)c(OC)cc4n3)CC2)nc1N	MIC (Streptococcus pyogenes [3]): 12 µM (≈ 5.87 µg/mL)
5 (≈ 2.19 µg/mL)	5 (≈ 2.19 µg/mL)	COC(=O)c1ccc(NC2CCN(c3nc(N)c4cc(OC)c(OC)cc4n3)CC2)cc1	MIC (Escherichia coli [4]): > 100 µM; MIC (Enterococcus faecalis): 20 µM (≈ 8.75 µg/mL); MIC (Klebsiella pneumoniae): > 100 µM; MIC (Staphylococcus aureus): > 100 µM; MIC (Streptococcus pyogenes [5]): 5 µM (≈ 2.19 µg/mL)
> 50	–	COC(=O)c1ncc(NC2CCN(c3nc(N)c4cc(OC)c(OC)cc4n3)CC2)nc1N	MIC (Streptococcus pyogenes [3]): > 50 µM
> 20	> 20	COc1cc2nc(N3CCC(Nc4ccc(C(=O)O)cc4)CC3)nc(OC)c2cc1OC	–
> 20	> 20	COc1cc2nc(N3CCC(Nc4ccc(C(=O)O)cc4)CC3)nc(O)c2cc1OC	–
> 25	> 25	O=C(O)c1ccc(NC2CCN(S(=O)(=O)c3ccc4ccccc4c3)CC2)cc1	–
> 50	25 (≈ 11 µg/mL)	COC(=O)c1ccc(NC2CCN(c3nc(N)c4cc(OC)c(OC)cc4n3)CC2)nc1	–
> 100	> 100	COc1cc2nc(N3CCC(Nc4ccc(C(=O)OC(C)(C)C)cc4)CC3)nc(O)c2cc1OC	–
> 25	> 25	CC(C)(C)OC(=O)c1ccc(NC2CCNCC2)cc1	–
> 25	> 25	CC(C)(C)OC(=O)c1ccc(NC2CCN(S(=O)(=O)c3ccc4ccccc4c3)CC2)cc1	–
> 50	–	COC(=O)c1nc(Cl)c(NC2CCN(Cc3ccccc3)CC2)nc1N	MIC (Streptococcus pyogenes [3]): > 50 µM
> 50	–	COC(=O)c1nc(Cl)c(NNc2nc(N)c3cc(OC)c(OC)cc3n2)nc1N	MIC (Streptococcus pyogenes [3]): > 50 µM
> 100	> 100	Nc1nc(N2CCC(Nc3ccc(C(=O)O)cc3)CC2)nc2ccccc12	–
> 20	> 20	COc1cc2cnc(N3CCC(Nc4ccc(C(=O)O)cc4)CC3)nc2cc1OC	–
6 (≈ 2.88 µg/mL)	3 (≈ 1.44 µg/mL)	COc1cc2nc(N3CCC(Nc4ccc(C(=O)OC(C)(C)C)cc4)CC3)nc(N)c2cc1OC	MIC (Escherichia coli [4]): > 100 µM; MIC (Enterococcus faecalis): 6 µM (≈ 2.88 µg/mL); MIC (Klebsiella pneumoniae): > 100 µM; MIC (Staphylococcus aureus): > 100 µM; MIC (Streptococcus pyogenes [5]): 6 µM (≈ 2.88 µg/mL)
> 20	> 20	COc1cc2cnc(N3CCC(Nc4ccc(C(=O)OC(C)(C)C)cc4)CC3)nc2cc1OC	–

Structure (SMILES)	MIC (Escherichia coli [1]) [µM]	MIC (Streptococcus pyogenes [2]) [µM]	also measured
COC(=O)c1nc(Cl)c(NC2CCNCC2)nc1N	> 25	–	MIC (Streptococcus pyogenes [3]): > 25 µM
